Measured values as given in ChEMBL document CHEMBL1142233, “Treatment of diabetes and atherosclerosis by inhibiting fatty-acid-binding protein aP2” (2007).
The source made the active and inactive calls. No cut-off for these calls is given here.

Tests used:
Mus musculus [1] = experiment: Inhibition of aP2 in 5-week old apoE -/- C57BL/6J mouse fed on western diet and 15 mg/kg/day, po drug simultaneously in early intervention study assessed as reduction of atherosclerotic lesion in en face aorta relative to control; type: functional; set-up: scale not given: the % may be the effect or the level left
Summary of the method: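 Male Apoe⁻/⁻ C57BL/6J mice were fed a western diet (21% fat, 0.21% cholesterol) from 4–5 weeks of age. They were gavaged for 6 weeks with 15 mg kg⁻¹ d⁻¹ in vehicle (10% 1-methyl-2-pyrrolidone, 5% cremophor EL with ethanol, in water), starting at 5 weeks (early) or 12 weeks (late). Perfusion-fixed, pinned-out aortas were stained with Sudan IV and lesion area was quantified.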

Mus musculus [2] = experiment: Effect on body weight in 5-week old apoE-/- C57BL/6J mouse fed on western diet and 15 mg/kg/day, po drug simultaneously in 5-11 week early intervention study; type: functional
[3] = Reduction of Mcp1 expression mouse aP2-/-R macrophage cells (re-expression of aP2) relative to control; type: functional, cell-based
Summary of the method: (§1)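 Mouse aP2⁺/⁺ and aP2-reconstituted aP2⁻/⁻ macrophage lines were grown in RPMI with FBS or 5% LPDS, with inhibitor in DMSO or vehicle. Mcp-1, Il1β, Il6 and Tnf mRNA were measured by SYBR Green qRT-PCR (annealing at 58 °C, 50 cycles), normalized to 18s rRNA and then to untreated cells. Mean ± s.e.m.; at least triplicate.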

Mus musculus [4] = experiment: Increase in insulin-stimulated IRbeta tyrosine 1162/1163 phosphorylation in ob/ob mouse adipose tissue at 40 mg/kg/day, po relative to control; type: functional, organism-based
Summary of the method: (§2)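 Male ob/ob mice were dosed by oral gavage at 40 mg kg⁻¹ d⁻¹ or with vehicle. After 6 h food withdrawal and tribromoethanol anaesthesia, insulin (2 IU kg⁻¹) or PBS went into the portal vein. Adipose tissue was taken 3 min later, lysed and immunoblotted for IRβ pTyr1162/1163, AKT pSer473 and total proteins. Signals were quantified by densitometry.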

Mus musculus [5] = experiment: Increase in insulin-stimulated AKT serine 473 phosphorylation in ob/ob mouse adipose tissue at 40 mg/kg/day, po relative to control; type: functional, organism-based; summary of the method: as §2
Mus musculus [6] = experiment: Attenuation of fatty infiltration of liver in ob/ob mouse at 40 mg/kg/day, po; type: functional, organism-based
Summary of the method: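 Male ob/ob mice given daily oral gavage for 6 weeks starting at 8 weeks of age. Liver sections stained with haematoxylin and eosin; n = 6 per group.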

Mus musculus [7] = experiment: Decrease in Scd1 expression in liver of ob/ob mouse at 40 mg/kg/day, po; type: functional, organism-based
Summary of the method: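 Liver from male ob/ob mice gavaged daily for 6 weeks from 8 weeks of age, n = 6 per group. mRNA measured by SYBR Green real-time PCR: 95 °C 4 min, then 50 cycles of 95 °C 15 s, 58 °C 30 s, 72 °C 30 s. Normalized to 18s rRNA.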

Mus musculus [8] = experiment: Increase in insulin-stimulated IRbeta tyrosine 1162/1163 phosphorylation in ob/ob mouse liver at 40 mg/kg/day, po relative to control; type: functional, organism-based
Summary of the method: (§3)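 Male ob/ob mice got 40 mg kg⁻¹ d⁻¹ by oral gavage or vehicle. After a 6 h fast under tribromoethanol anaesthesia, portal-vein insulin (2 IU kg⁻¹) or PBS was given. Liver was removed 3 min later, lysed and western-blotted for IRβ pTyr1162/1163 and AKT pSer473 against total IRβ and AKT, then quantified.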

Mus musculus [9] = experiment: Increase in insulin-stimulated AKT serine 473 phosphorylation in ob/ob mouse liver at 40 mg/kg/day, po relative to control; type: functional, organism-based; summary of the method: as §3
[10] = Reduction of IL6 expression mouse aP2+/+ macrophage cells relative to control; type: functional, cell-based; summary of the method: as §1
[11] = Reduction of IL6 expression mouse aP2-/-R macrophage cells (re-expression of aP2) relative to control; type: functional, cell-based; summary of the method: as §1
Mus musculus [12] = experiment: Increase in insulin sensitivity in ob/ob mouse at 40 mg/kg/day, po after 5 weeks by insulin tolerance test; type: functional, organism-based
Summary of the method: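 Male ob/ob mice, from 8 weeks of age, got 40 mg kg⁻¹ d⁻¹ of the inhibitor or vehicle by oral gavage for 6 weeks. After 5 weeks of treatment and a 6 h fast, insulin was given intraperitoneally (2 IU kg⁻¹). Blood glucose was read with a glucose meter on 3 μl whole blood. Vehicle and treated groups had n = 6 each.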

Mus musculus [13] = experiment: Decrease in insulin level in ob/ob mouse plasma at 40 mg/kg/day, po after 6 weeks relative to control; type: functional, organism-based
Summary of the method: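 Male ob/ob mice given oral gavage daily for 6 weeks from 8 weeks old, n = 6 per group. Blood taken after 6 h fast before and after treatment; fed glucose taken at week 2. Glucose by meter on 3 μl whole blood, insulin by ultrasensitive ELISA, cholesterol, FFA and glycerol by colorimetric microplate assays.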

Mus musculus [14] = experiment: Suppression of clamp hepatic glucose production in ob/ob mouse at 40 mg/kg/day, po after 4 weeks by hyperinsulinemic-euglycaemic clamp studies; type: functional, organism-based
Summary of the method: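 Clamps were run in ob/ob mice after 4 weeks of oral gavage at 40 mg kg⁻¹ d⁻¹ (vehicle n = 7, treated n = 9), with jugular catheters placed 4 days earlier. Insulin was infused at 12.5 mU kg⁻¹ min⁻¹, 25% glucose at variable rates held basal glycaemia, and ³H-glucose ran at 0.1 μCi min⁻¹. Clamp hepatic glucose production = whole-body uptake minus glucose infusion rate.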

Mus musculus [15] = experiment: Increase in glucose uptake in gastrocnemius muscle in ob/ob mouse at 40 mg/kg/day, po after 4 weeks by hyperinsulinemic-euglycaemic clamp studies relative to control; type: functional, organism-based
Summary of the method: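 Ob/ob mice after 4 weeks of treatment, jugular catheterized 4 days earlier. Clamp with insulin at 12.5 mU kg⁻¹ min⁻¹, variable 25% glucose to hold basal glucose, and ³H-glucose at 0.1 μCi min⁻¹ with 2-¹⁴C-DG. Tissue uptake computed from the fitted plasma 2-¹⁴C-DG curve and tissue 2-¹⁴C-DG-6-phosphate content. n = 7 and 9.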

Mus musculus [16] = organism: Mus musculus; experiment: Decrease in glucose level in wild type mouse fed on high fat diet after 4 weeks by glucose tolerance test relative to control; type: functional, organism-based
Summary of the method: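 Wild-type C57BL/6J mice on 60% fat diet from 4 weeks of age, gavaged with 40 mg kg⁻¹ d⁻¹ or vehicle for 4 weeks starting at 20 weeks of age. Glucose tolerance tested with 1.5 g kg⁻¹ intraperitoneal glucose after an overnight fast.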

Mus musculus [17] = experiment: Effect on adiponectin level in 5-week old apoE-/- C57BL/6J mouse fed on western diet and administered with 15 mg/kg/day, po drug at 12 week in 12-18 week late intervention study; type: functional
Summary of the method: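 Male Apoe−/− mice on western diet (21% fat, 0.21% cholesterol) from 4–5 weeks of age. Oral gavage for 6 weeks from age 5 or 12 weeks; vehicle 10% 1-methyl-2-pyrrolidone, 5% cremophor EL with ethanol in water. Blood taken after 6 h fast before and after treatment. Glucose by meter; insulin by ELISA; lipids and glycerol colorimetric.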

Macrophage [18] = experiment: Reduction in total cholesterol ester content in mouse aP2+/+ macrophage cells at 25 uM relative to control; type: functional, cell-based
THP-1 = experiment: Increase in ABCA1 mRNA level in human THP1 cells at 25 uM relative to control; type: functional, cell-based
Macrophage [19] = experiment: Reduction of IL1-beta expressed in mouse aP2+/+ macrophage cells relative to control; type: functional, cell-based; summary of the method: as §1

With `CCc1c(-c2ccccc2)c(-c2ccccc2)nn1-c1ccccc1-c1cccc(OCC(=O)O)c1` the Activity (Mus musculus [1]) was 52.6%, the Activity (Mus musculus [2]) was 30.3 g and the Activity [3] was “Active”. The Activity (Mus musculus [4]) was “Active”, the Activity (Mus musculus [5]) was “Active” and the Activity (Mus musculus [6]) was “Active”. The Activity (Mus musculus [7]) was “Active”, the Activity (Mus musculus [8]) was “Active” and the Activity (Mus musculus [9]) was “Active”. The Activity [10] was “Active”, the Activity [11] was “Active” and the Activity (Mus musculus [12]) was “Active”. For the same compound, the Activity (Mus musculus [13]) was “Active”, the Activity (Mus musculus [14]) was “Active” and the Activity (Mus musculus [15]) was “Active”. The Activity (Mus musculus [16]) was “Active”, the Activity (Mus musculus [17]) was 5.78 µg/mL and the Activity (Macrophage [18]) was “Active”. For the same compound, the Activity (THP-1) was “Active” and the Activity (Macrophage [19]) was “Active”.
